Test results as given in ChEMBL document CHEMBL2311285, “3-Thiomorpholin-8-oxo-8H-acenaphtho [1,2-b] pyrrole-9-carbonitrile (S1) derivatives as pan-Bcl-2-inhibitors of Bcl-2, Bcl-xL and Mcl-1” (Bioorg Med Chem, 2013).
≈ marks a conversion by molar mass, not a printed value. Calls of active or inactive are those of the source. The rule behind the calls is not given here.

Tests used:
[1] = target: T1, Apoptosis regulator Bcl-2 (Homo sapiens, UniProt P10415); assay: Binding affinity to human Bcl-2 (unknown origin) by biotin-Bim displacement based ELISA
[2] = target: T2, Induced myeloid leukemia cell differentiation protein Mcl-1 (Homo sapiens, UniProt Q07820); assay: Binding affinity to cMcl-1 (residues 171 to 327) (unknown origin) by biotin-Bim displacement based ELISA
Procedure, shortened: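 Competitive ELISA: biotin-Bim (residues 81-106) at 0.09 µg/mL in blocking buffer bound to streptavidin-coated wells for 1.5 h. Serial compound dilutions (from 10 mM DMSO stock) containing 0.01% Triton X-100 preincubated 1 h with 20 nM His-tagged protein in PBS, then transferred to wells for 2 h. Anti-His-HRP added for 1 h, then TMB for 30 min, stopped with H2SO4. Room temperature throughout.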

[3] = target: Bcl-2-like protein 1 (Homo sapiens, UniProt Q07817); assay: Binding affinity to N-terminal 8xHis tagged cBcl-XL (unknown origin) expressed in Escherichia coli BL21 (DE3) by ELISA
[4] = target: T1, Apoptosis regulator Bcl-2; assay: Binding affinity to human Bcl-2 (unknown origin) by ITC assay
[5] = target: T2, Induced myeloid leukemia cell differentiation protein Mcl-1; assay: Binding affinity to cMcl-1 (residues 171 to 327) (unknown origin) by ITC assay
Procedure, shortened: (§1)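 ITC at 25 °C in 20 mM Tris pH 8.0, 150 mM NaCl, 1% DMSO. For wild-type versus R263A comparison, 16 × 2.5 µL injections of 500 µM compound into 50 µM protein. Data were corrected against a buffer-only cell titrated with compound and fitted to a one-site model to give Kd.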

[6] = Solubility in 1% DMSO/H2O; assay type: physicochemical
[7] = target: Induced myeloid leukemia cell differentiation protein Mcl-1 (Homo sapiens, UniProt Q07820, R263A); assay: Binding affinity to cMcl-1 R263A mutant (unknown origin) by ITC assay; assay type: single protein; procedure, shortened: as §1
[8] = test system: MCF7; assay: Induction of apoptosis in human MCF7 cells assessed as cytochrome c release at 5 uM incubated for 12 hrs in presence of Bax/Bak ShRNA by Western blotting method; assay type: functional, cell-based
Procedure, shortened: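 Wild-type MCF-7 cells and Bax/Bak shRNA-transfected MCF-7 cells were treated with 5 µM compound. Cytochrome c was detected by western blot in the S-100 cytosolic fraction, obtained from digitonin lysis and centrifugation.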

[9] = test system: HL-60; assay: Induction of apoptosis in human HL60 cells assessed as cytochrome c release at 5 uM incubated for 12 hrs by Western blotting method; assay type: functional, cell-based
Procedure, shortened: (§2)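 Cells treated 12 h with 5 µM compound, then lysed in digitonin lysis buffer. After centrifugation, the cytosolic supernatant (S-100) was probed for cytochrome c by western blot. A parallel harvest was used for Mcl-1/Bak and Bcl-2/Bax co-immunoprecipitation.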

[10] = test system: K562; assay: Induction of apoptosis in human K562 cells assessed as cytochrome c release at 5 uM incubated for 12 hrs by Western blotting method; assay type: functional, cell-based; procedure, shortened: as §2

Chain of Induced myeloid leukemia cell differentiation protein Mcl-1 (Homo sapiens, UniProt Q07820, R263A) (Q07820 whole entry R263A): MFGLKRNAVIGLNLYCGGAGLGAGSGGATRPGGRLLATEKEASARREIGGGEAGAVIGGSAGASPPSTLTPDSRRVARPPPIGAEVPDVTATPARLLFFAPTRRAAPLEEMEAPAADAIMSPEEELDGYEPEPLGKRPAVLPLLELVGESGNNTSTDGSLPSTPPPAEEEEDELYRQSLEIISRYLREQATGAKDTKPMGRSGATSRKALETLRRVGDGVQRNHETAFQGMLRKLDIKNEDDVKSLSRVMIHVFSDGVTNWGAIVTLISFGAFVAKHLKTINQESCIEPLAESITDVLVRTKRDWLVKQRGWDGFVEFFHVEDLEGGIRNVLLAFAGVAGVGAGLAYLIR
T1 sequence (P10415 whole entry, the tested form may be a part): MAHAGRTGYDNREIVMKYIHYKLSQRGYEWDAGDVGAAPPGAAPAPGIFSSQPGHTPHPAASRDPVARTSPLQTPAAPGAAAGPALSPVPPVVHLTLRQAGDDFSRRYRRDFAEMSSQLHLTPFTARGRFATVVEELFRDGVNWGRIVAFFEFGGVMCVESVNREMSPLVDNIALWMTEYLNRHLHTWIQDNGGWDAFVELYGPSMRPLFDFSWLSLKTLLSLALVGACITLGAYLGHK
Chain of Bcl-2-like protein 1 (Q07817 whole entry): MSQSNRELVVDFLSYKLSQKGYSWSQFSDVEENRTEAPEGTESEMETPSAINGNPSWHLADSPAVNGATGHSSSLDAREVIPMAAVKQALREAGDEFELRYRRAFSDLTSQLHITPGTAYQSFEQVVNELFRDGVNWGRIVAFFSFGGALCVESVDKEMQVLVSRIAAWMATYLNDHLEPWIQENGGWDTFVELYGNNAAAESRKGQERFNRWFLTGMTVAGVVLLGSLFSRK
T2 sequence (Q07820 whole entry, the tested form may be a part): as the sequence (Q07820 whole entry R263A) above, with A263R counted along it

SMILES	IC50 [1]	IC50 [2]	IC50 [3]	Kd [4]	Kd ([5]; read-out: pKd (converted))	solubility [6]	Kd ([5]; read-out: Kd)	Kd [7]	Activity [8]	Activity [9]	Activity [10]
CCOC(=O)C1=C2C(=NC1=O)c1cccc3c(N4CCSCC4)ccc2c13	2200 nM	> 10000 nM	–	–	–	–	–	–	–	–	–
CC(C)NC1=C2C(=NC1=O)c1cccc3c(N4CCSCC4)ccc2c13	> 10000 nM	2500 nM	–	–	–	–	–	–	–	–	–
O=C1N=C2C(=C1NCCCc1ccccc1)c1ccc(Sc3ccc(OO)cc3)c3cccc2c13	57 nM	42 nM	53 nM	57.5 nM	41.7 nM	–	–	–	–	–	–
CCCCCNC1=C2C(=NC1=O)c1cccc3c(N4CCSCC4)ccc2c13	–	37 nM	–	–	–	–	–	–	–	–	–
N#CC1=C2C(=NC1=O)c1cccc3c(N4CCSCC4)ccc2c13	715 nM	95 nM	625 nM	708 nM	95.5 nM	2 µg/mL (≈ 6.04 µM)	954 nM	28700 nM	–	–	–
O=C1N=C2C(=C1NCc1ccccc1)c1ccc(N3CCSCC3)c3cccc2c13	> 10000 nM	521 nM	–	–	–	–	–	–	–	–	–
CCCCCCNC1=C2C(=NC1=O)c1cccc3c(N4CCSCC4)ccc2c13	96 nM	37 nM	85 nM	95.5 nM	37.2 nM	–	–	–	–	–	–
N#CC1=C2C(=NC1=O)c1cccc3c(Sc4ccc(N)cc4)ccc2c13	331 nM	90 nM	291 nM	331 nM	91.2 nM	–	–	–	–	–	–
CCCCCCNC1=C2C(=NC1=O)c1cccc3c(Sc4ccc(OC)cc4)ccc2c13	206 nM	78 nM	181 nM	204 nM	77.6 nM	–	–	–	–	–	–
CC(C)c1ccc(Oc2ccc3c4c(cccc24)C2=NC(=O)C(C#N)=C23)cc1	739 nM	321 nM	650 nM	759 nM	324 nM	–	–	–	–	–	–
Cc1cc2c(C(C)C)c(O)c(O)c(C=O)c2c(O)c1-c1c(C)cc2c(C(C)C)c(O)c(O)c(C=O)c2c1O [GOSSYPOL]	–	–	–	–	–	–	2320 nM	–	Active	–	–
CCCCNC1=C2C(=NC1=O)c1cccc3c(Oc4ccc(C(C)C)cc4)ccc2c13	322 nM	141 nM	283 nM	324 nM	141 nM	–	–	–	–	–	–
COc1ccc(Sc2ccc3c4c(cccc24)C2=NC(=O)C(C#N)=C23)cc1	945 nM	388 nM	833 nM	955 nM	389 nM	–	–	–	–	–	–
CCCCNC1=C2C(=NC1=O)c1cccc3c(Sc4ccc(N)cc4)ccc2c13	190 nM	50 nM	165 nM	191 nM	50.1 nM	27 µg/mL (≈ 67.6 µM)	512 nM	12800 nM	inactive	Active	Active
O=C1N=C2C(=C1NCCCCCc1ccccc1)c1ccc(N3CCSCC3)c3cccc2c13	1300 nM	1100 nM	–	–	–	–	–	–	–	–	–
CC(C)c1ccc(Oc2ccc3c4c(cccc24)C2=NC(=O)C(NCCCc4ccccc4)=C23)cc1	42 nM	39 nM	37 nM	41.7 nM	38.9 nM	–	–	–	–	–	–
CCCOC(=O)C1=C2C(=NC1=O)c1cccc3c(N4CCSCC4)ccc2c13	2100 nM	> 10000 nM	–	–	–	–	–	–	–	–	–
CCCCCCNC1=C2C(=NC1=O)c1cccc3c(Sc4ccc(N)cc4)ccc2c13	80 nM	30 nM	71 nM	79.4 nM	29.5 nM	–	–	–	–	–	–
CCCCNC1=C2C(=NC1=O)c1cccc3c(Sc4ccc(OC)cc4)ccc2c13	356 nM	150 nM	315 nM	355 nM	151 nM	–	–	–	–	–	–
O=C1N=C2C(=C1NCCCc1ccccc1)c1ccc(N3CCSCC3)c3cccc2c13	49 nM	15 nM	43 nM	49 nM	15.1 nM	–	–	–	–	–	–
Nc1ccc(Sc2ccc3c4c(cccc24)C2=NC(=O)C(NCCCc4ccccc4)=C23)cc1	20 nM	10 nM	18 nM	20 nM	10 nM	18 µg/mL (≈ 39 µM)	105 nM	2340 nM	inactive	Active	Active
CCCCNC1=C2C(=NC1=O)c1cccc3c(N4CCSCC4)ccc2c13	198 nM	79 nM	171 nM	200 nM	79.4 nM	–	–	–	–	–	–
CCCCCCNC1=C2C(=NC1=O)c1cccc3c(Oc4ccc(C(C)C)cc4)ccc2c13	184 nM	75 nM	162 nM	182 nM	79.4 nM	–	802 nM	19200 nM	–	–	–
